Data: ChEMBL document CHEMBL1140345, “Conformational constraint in oxazolidinone antibacterials. Synthesis and structure-activity studies of (azabicyclo[3.1.0]hexylphenyl)oxazolidinones” (2005)
≈ marks a conversion by molar mass, not a printed value.

What follows are compounds tested on Haemophilus influenzae (assay: Minimum inhibitory concentration against ampicillin-reisitant Haemophilus influenzae UC30063). Conditions: Haemophilus influenzae; read-out: MIC.
Type: functional
Method in brief: (§1)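 Broth microdilution MIC following the NCCLS M7-A4 approved standard for dilution susceptibility testing of aerobically growing bacteria. The method is taken as accurate to within one dilution.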

SMILES | MIC
O=C(NC[C@H]1CN(c2cc(F)c(N3C[C@@H]4[C@H](C3)[C@H]4C(=O)O)c(F)c2)C(=O)O1)C(Cl)Cl | 4 µg/mL (≈ 8.62 µM)
CC(=O)NC[C@H]1CN(c2cc(F)c(N3C[C@@H]4[C@H](C3)[C@H]4C(=O)NCc3ccccn3)c(F)c2)C(=O)O1 | > 64 µg/mL
N[C@@H]1[C@H]2CN(c3c(F)cc(N4C[C@H](CNC(=O)C(F)F)OC4=O)cc3F)C[C@@H]12 | 8 µg/mL (≈ 19.9 µM)
CC(=O)NC[C@H]1CN(c2cc(F)c(N3C[C@@H]4[C@H](C3)[C@H]4C(=O)Nc3nccs3)c(F)c2)C(=O)O1 | > 64 µg/mL
CC(=O)NC[C@H]1CN(c2cc(F)c(N3C[C@@H]4[C@H](C3)[C@H]4C(=O)NCc3ccco3)c(F)c2)C(=O)O1 | > 64 µg/mL
COc1ccc(NC(=O)[C@H]2[C@@H]3CN(c4c(F)cc(N5C[C@H](CNC(C)=O)OC5=O)cc4F)C[C@@H]32)cn1 | > 64 µg/mL
N[C@@H]1[C@H]2CN(c3c(F)cc(N4C[C@H](CNC(=O)C(Cl)Cl)OC4=O)cc3F)C[C@@H]12 | 4 µg/mL (≈ 9.19 µM)
CC(=O)NC[C@H]1CN(c2ccc(N3C[C@@H]4[C@H](C3)[C@H]4C(=O)O)c(F)c2)C(=O)O1 | 16 µg/mL (≈ 42.4 µM)
CC(=O)NC[C@H]1CN(c2ccc(N3C[C@H]4C[C@H]4C3)c(F)c2)C(=O)O1 | 32 µg/mL (≈ 96 µM)
O=C(NC[C@H]1CN(c2cc(F)c(N3C[C@@H]4[C@H](C3)[C@H]4C(=O)O)c(F)c2)C(=O)O1)C(F)F | 4 µg/mL (≈ 9.27 µM)
CC(=O)NC[C@H]1CN(c2cc(F)c(N3C[C@@H]4[C@H](C3)[C@H]4C(=O)Nc3ccc4c(c3)OCO4)c(F)c2)C(=O)O1 | > 64 µg/mL

The compounds below were run on Escherichia coli (assay: Minimum inhibitory concentration against Escherichia coli UC6674). Conditions: not given.
Type: functional
Method in brief: as §1

SMILES | MIC
CC(=O)NC[C@H]1CN(c2ccc(N3C[C@@H]4[C@H](C3)[C@H]4C(=O)O)c(F)c2)C(=O)O1 | > 64 µg/mL
CC(=O)NC[C@H]1CN(c2ccc(N3C[C@H]4C[C@H]4C3)c(F)c2)C(=O)O1 | > 64 µg/mL

The compounds below were run on Staphylococcus epidermidis (assay: Minimum inhibitory concentration against methicillin-resistant Staphylococcus epidermidis UC12084). Conditions: not given.

SMILES | MIC
O=C(NC[C@H]1CN(c2cc(F)c(N3C[C@@H]4[C@H](C3)[C@H]4C(=O)O)c(F)c2)C(=O)O1)C(Cl)Cl | 0.5 µg/mL (≈ 1.08 µM)
CC(=O)NC[C@H]1CN(c2cc(F)c(N3C[C@@H]4[C@H](C3)[C@H]4C(=O)NCc3ccccn3)c(F)c2)C(=O)O1 | 1 µg/mL (≈ 2.06 µM)
N[C@@H]1[C@H]2CN(c3c(F)cc(N4C[C@H](CNC(=O)C(F)F)OC4=O)cc3F)C[C@@H]12 | 2 µg/mL (≈ 4.97 µM)
CC(=O)NC[C@H]1CN(c2cc(F)c(N3C[C@@H]4[C@H](C3)[C@H]4C(=O)Nc3nccs3)c(F)c2)C(=O)O1 | 0.25 µg/mL (≈ 0.524 µM)
CC(=O)NC[C@H]1CN(c2cc(F)c(N3C[C@@H]4[C@H](C3)[C@H]4C(=O)NCc3ccco3)c(F)c2)C(=O)O1 | 1 µg/mL (≈ 2.11 µM)
COc1ccc(NC(=O)[C@H]2[C@@H]3CN(c4c(F)cc(N5C[C@H](CNC(C)=O)OC5=O)cc4F)C[C@@H]32)cn1 | 1 µg/mL (≈ 1.99 µM)
N[C@@H]1[C@H]2CN(c3c(F)cc(N4C[C@H](CNC(=O)C(Cl)Cl)OC4=O)cc3F)C[C@@H]12 | 2 µg/mL (≈ 4.59 µM)
CC(=O)NC[C@H]1CN(c2ccc(N3C[C@@H]4[C@H](C3)[C@H]4C(=O)O)c(F)c2)C(=O)O1 | 2 µg/mL (≈ 5.3 µM)
CC(=O)NC[C@H]1CN(c2ccc(N3C[C@H]4C[C@H]4C3)c(F)c2)C(=O)O1 | 1 µg/mL (≈ 3 µM)
O=C(NC[C@H]1CN(c2cc(F)c(N3C[C@@H]4[C@H](C3)[C@H]4C(=O)O)c(F)c2)C(=O)O1)C(F)F | 0.5 µg/mL (≈ 1.16 µM)
CC(=O)NC[C@H]1CN(c2cc(F)c(N3C[C@@H]4[C@H](C3)[C@H]4C(=O)Nc3ccc4c(c3)OCO4)c(F)c2)C(=O)O1 | 0.5 µg/mL (≈ 0.972 µM)

What follows are compounds tested on Staphylococcus aureus (assay: Minimum inhibitory concentration against methicillin-susceptible Staphylococcus aureus UC9213). Conditions: not given.
Type: functional
Method in brief: (§2)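 MIC determined by standard broth microdilution following the NCCLS M7-A4 approved standard for dilution susceptibility testing of aerobically growing bacteria.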

SMILES | MIC
O=C(NC[C@H]1CN(c2cc(F)c(N3C[C@@H]4[C@H](C3)[C@H]4C(=O)O)c(F)c2)C(=O)O1)C(Cl)Cl | 1 µg/mL (≈ 2.15 µM)
CC(=O)NC[C@H]1CN(c2cc(F)c(N3C[C@@H]4[C@H](C3)[C@H]4C(=O)NCc3ccccn3)c(F)c2)C(=O)O1 | 4 µg/mL (≈ 8.24 µM)
N[C@@H]1[C@H]2CN(c3c(F)cc(N4C[C@H](CNC(=O)C(F)F)OC4=O)cc3F)C[C@@H]12 | 4 µg/mL (≈ 9.94 µM)
CC(=O)NC[C@H]1CN(c2cc(F)c(N3C[C@@H]4[C@H](C3)[C@H]4C(=O)Nc3nccs3)c(F)c2)C(=O)O1 | 2 µg/mL (≈ 4.19 µM)
CC(=O)NC[C@H]1CN(c2cc(F)c(N3C[C@@H]4[C@H](C3)[C@H]4C(=O)NCc3ccco3)c(F)c2)C(=O)O1 | 2 µg/mL (≈ 4.22 µM)
COc1ccc(NC(=O)[C@H]2[C@@H]3CN(c4c(F)cc(N5C[C@H](CNC(C)=O)OC5=O)cc4F)C[C@@H]32)cn1 | 2 µg/mL (≈ 3.99 µM)
N[C@@H]1[C@H]2CN(c3c(F)cc(N4C[C@H](CNC(=O)C(Cl)Cl)OC4=O)cc3F)C[C@@H]12 | 4 µg/mL (≈ 9.19 µM)
CC(=O)NC[C@H]1CN(c2ccc(N3C[C@@H]4[C@H](C3)[C@H]4C(=O)O)c(F)c2)C(=O)O1 | 8 µg/mL (≈ 21.2 µM)
CC(=O)NC[C@H]1CN(c2ccc(N3C[C@H]4C[C@H]4C3)c(F)c2)C(=O)O1 | 2 µg/mL (≈ 6 µM)
O=C(NC[C@H]1CN(c2cc(F)c(N3C[C@@H]4[C@H](C3)[C@H]4C(=O)O)c(F)c2)C(=O)O1)C(F)F | 1 µg/mL (≈ 2.32 µM)
CC(=O)NC[C@H]1CN(c2cc(F)c(N3C[C@@H]4[C@H](C3)[C@H]4C(=O)Nc3ccc4c(c3)OCO4)c(F)c2)C(=O)O1 | 1 µg/mL (≈ 1.94 µM)

These compounds were tested on Staphylococcus aureus (assay: Minimum inhibitory concentration against methicillin, ciprofloxacin, rifampin, imipenem-resistant Staphylococcus aureus UC12673). Conditions: not given.
Type: functional
Method in brief: as §2

SMILES | MIC
O=C(NC[C@H]1CN(c2cc(F)c(N3C[C@@H]4[C@H](C3)[C@H]4C(=O)O)c(F)c2)C(=O)O1)C(Cl)Cl | 0.5 µg/mL (≈ 1.08 µM)
CC(=O)NC[C@H]1CN(c2cc(F)c(N3C[C@@H]4[C@H](C3)[C@H]4C(=O)NCc3ccccn3)c(F)c2)C(=O)O1 | 4 µg/mL (≈ 8.24 µM)
N[C@@H]1[C@H]2CN(c3c(F)cc(N4C[C@H](CNC(=O)C(F)F)OC4=O)cc3F)C[C@@H]12 | 2 µg/mL (≈ 4.97 µM)
CC(=O)NC[C@H]1CN(c2cc(F)c(N3C[C@@H]4[C@H](C3)[C@H]4C(=O)Nc3nccs3)c(F)c2)C(=O)O1 | 1 µg/mL (≈ 2.09 µM)
CC(=O)NC[C@H]1CN(c2cc(F)c(N3C[C@@H]4[C@H](C3)[C@H]4C(=O)NCc3ccco3)c(F)c2)C(=O)O1 | 2 µg/mL (≈ 4.22 µM)
COc1ccc(NC(=O)[C@H]2[C@@H]3CN(c4c(F)cc(N5C[C@H](CNC(C)=O)OC5=O)cc4F)C[C@@H]32)cn1 | 2 µg/mL (≈ 3.99 µM)
N[C@@H]1[C@H]2CN(c3c(F)cc(N4C[C@H](CNC(=O)C(Cl)Cl)OC4=O)cc3F)C[C@@H]12 | 2 µg/mL (≈ 4.59 µM)
CC(=O)NC[C@H]1CN(c2ccc(N3C[C@@H]4[C@H](C3)[C@H]4C(=O)O)c(F)c2)C(=O)O1 | 4 µg/mL (≈ 10.6 µM)
CC(=O)NC[C@H]1CN(c2ccc(N3C[C@H]4C[C@H]4C3)c(F)c2)C(=O)O1 | 2 µg/mL (≈ 6 µM)
O=C(NC[C@H]1CN(c2cc(F)c(N3C[C@@H]4[C@H](C3)[C@H]4C(=O)O)c(F)c2)C(=O)O1)C(F)F | 0.5 µg/mL (≈ 1.16 µM)
CC(=O)NC[C@H]1CN(c2cc(F)c(N3C[C@@H]4[C@H](C3)[C@H]4C(=O)Nc3ccc4c(c3)OCO4)c(F)c2)C(=O)O1 | 1 µg/mL (≈ 1.94 µM)

These compounds were tested on Streptococcus pneumoniae (assay: Minimum inhibitory concentration against penicillin-susceptible Streptococcus pneumoniae UC9912). Conditions: Streptococcus pneumoniae; read-out: MIC.
Type: functional
Method in brief: as §1

SMILES | MIC
O=C(NC[C@H]1CN(c2cc(F)c(N3C[C@@H]4[C@H](C3)[C@H]4C(=O)O)c(F)c2)C(=O)O1)C(Cl)Cl | 0.5 µg/mL (≈ 1.08 µM)
CC(=O)NC[C@H]1CN(c2cc(F)c(N3C[C@@H]4[C@H](C3)[C@H]4C(=O)NCc3ccccn3)c(F)c2)C(=O)O1 | 0.5 µg/mL (≈ 1.03 µM)
N[C@@H]1[C@H]2CN(c3c(F)cc(N4C[C@H](CNC(=O)C(F)F)OC4=O)cc3F)C[C@@H]12 | 1 µg/mL (≈ 2.49 µM)
CC(=O)NC[C@H]1CN(c2cc(F)c(N3C[C@@H]4[C@H](C3)[C@H]4C(=O)Nc3nccs3)c(F)c2)C(=O)O1 | 0.13 µg/mL (≈ 0.272 µM)
CC(=O)NC[C@H]1CN(c2cc(F)c(N3C[C@@H]4[C@H](C3)[C@H]4C(=O)NCc3ccco3)c(F)c2)C(=O)O1 | 0.5 µg/mL (≈ 1.05 µM)
COc1ccc(NC(=O)[C@H]2[C@@H]3CN(c4c(F)cc(N5C[C@H](CNC(C)=O)OC5=O)cc4F)C[C@@H]32)cn1 | 0.5 µg/mL (≈ 0.997 µM)
N[C@@H]1[C@H]2CN(c3c(F)cc(N4C[C@H](CNC(=O)C(Cl)Cl)OC4=O)cc3F)C[C@@H]12 | 0.5 µg/mL (≈ 1.15 µM)
CC(=O)NC[C@H]1CN(c2ccc(N3C[C@@H]4[C@H](C3)[C@H]4C(=O)O)c(F)c2)C(=O)O1 | 4 µg/mL (≈ 10.6 µM)
CC(=O)NC[C@H]1CN(c2ccc(N3C[C@H]4C[C@H]4C3)c(F)c2)C(=O)O1 | 1 µg/mL (≈ 3 µM)
O=C(NC[C@H]1CN(c2cc(F)c(N3C[C@@H]4[C@H](C3)[C@H]4C(=O)O)c(F)c2)C(=O)O1)C(F)F | 1 µg/mL (≈ 2.32 µM)
CC(=O)NC[C@H]1CN(c2cc(F)c(N3C[C@@H]4[C@H](C3)[C@H]4C(=O)Nc3ccc4c(c3)OCO4)c(F)c2)C(=O)O1 | 0.5 µg/mL (≈ 0.972 µM)

Each compound was assayed on Enterococcus faecalis (assay: Minimum inhibitory concentration against Enterococcus faecalis UC9217). Conditions: not given.
Type: functional
Method in brief: as §1

SMILES | MIC
O=C(NC[C@H]1CN(c2cc(F)c(N3C[C@@H]4[C@H](C3)[C@H]4C(=O)O)c(F)c2)C(=O)O1)C(Cl)Cl | 0.5 µg/mL (≈ 1.08 µM)
CC(=O)NC[C@H]1CN(c2cc(F)c(N3C[C@@H]4[C@H](C3)[C@H]4C(=O)NCc3ccccn3)c(F)c2)C(=O)O1 | 1 µg/mL (≈ 2.06 µM)
N[C@@H]1[C@H]2CN(c3c(F)cc(N4C[C@H](CNC(=O)C(F)F)OC4=O)cc3F)C[C@@H]12 | 2 µg/mL (≈ 4.97 µM)
CC(=O)NC[C@H]1CN(c2cc(F)c(N3C[C@@H]4[C@H](C3)[C@H]4C(=O)Nc3nccs3)c(F)c2)C(=O)O1 | 0.5 µg/mL (≈ 1.05 µM)
CC(=O)NC[C@H]1CN(c2cc(F)c(N3C[C@@H]4[C@H](C3)[C@H]4C(=O)NCc3ccco3)c(F)c2)C(=O)O1 | 1 µg/mL (≈ 2.11 µM)
COc1ccc(NC(=O)[C@H]2[C@@H]3CN(c4c(F)cc(N5C[C@H](CNC(C)=O)OC5=O)cc4F)C[C@@H]32)cn1 | 1 µg/mL (≈ 1.99 µM)
N[C@@H]1[C@H]2CN(c3c(F)cc(N4C[C@H](CNC(=O)C(Cl)Cl)OC4=O)cc3F)C[C@@H]12 | 2 µg/mL (≈ 4.59 µM)
CC(=O)NC[C@H]1CN(c2ccc(N3C[C@@H]4[C@H](C3)[C@H]4C(=O)O)c(F)c2)C(=O)O1 | 4 µg/mL (≈ 10.6 µM)
CC(=O)NC[C@H]1CN(c2ccc(N3C[C@H]4C[C@H]4C3)c(F)c2)C(=O)O1 | 2 µg/mL (≈ 6 µM)
O=C(NC[C@H]1CN(c2cc(F)c(N3C[C@@H]4[C@H](C3)[C@H]4C(=O)O)c(F)c2)C(=O)O1)C(F)F | 0.5 µg/mL (≈ 1.16 µM)
CC(=O)NC[C@H]1CN(c2cc(F)c(N3C[C@@H]4[C@H](C3)[C@H]4C(=O)Nc3ccc4c(c3)OCO4)c(F)c2)C(=O)O1 | 1 µg/mL (≈ 1.94 µM)
